Test results: paper PMC3358452 (Chemical Research in Toxicology, 2012)
Like-named read-outs stand apart in the source and are kept apart here.

Experiments:
[1] = type: physicochemical
In short: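 Reverse-phase HPLC quantified lactone left after an acidic aqueous solution reached equilibrium at 25 °C. The solution initially held 0.05 M lactone, measured gravimetrically, in 5% by volume acetonitrile. Ionic strength was set with KCl and hydrogen ion concentration varied. Remaining lactone was interpolated from a standard curve; triplicate injections per determination.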

Kinetics of decay = type: physicochemical; conditions: for half-life at 0.0013 M: buffered aqueous solution, pH 7, t1/2 for decay
In short: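 The first check was in D2O with 0.005 M DCl, 0.005 M lactone and 0.005 M acetonitrile as internal standard, at 25 °C. Loss of the C-6 1H-NMR resonances at 4.78 ppm was compared with UV decay at 225 nm. The extended UV runs used 220–235 nm, 5% acetonitrile/H2O, ionic strength 1 M (KCl), 25 °C and 0.0013 M lactone. Buffers were formic, acetic, cacodylic and ethylphosphonic.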

[2] = Lower limit of KO by monitoring disappearance of the lactone multiplets; type: physicochemical; conditions: D2O, 1 M DClO4, lactone multiplets monitored to equilibrium
pKa of = type: physicochemical; conditions: Calculated pKa, 25 °C, buffer 0.05 M, AH/A- = 1.0
In short: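 pH was measured in solutions of the sodium salt of the acid, measured gravimetrically and partially neutralized with HCl. Solutions held 5% by volume acetonitrile, with ionic strength balanced by KCl. […] Mean and SD of duplicates at 25 °C.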

[3] = group 2: AFB1 followed by 1 (1.32 g over 12 weeks), mean ± SEM
[4] = group 3: 1 only (1.32 g over 12 weeks)
[5] = fit of log ko vs pH, 25 °C, ionic strength 1 M (KCl), 5% by volume acetonitrile

With `O=C1COCCO1` [compound 1, 1,4-Dioxan-2-one] the “KOA, equilibrium constant between 1 and carboxylic acid anion 3 and the proton (KOA = Ka × KO)” value ([1]; 25 °C, ionic strength 1M (KCl), 5% by volume acetonitrile) was 0.034 ± 0.002 M, the “Ko, equilibrium constant for lactone 1 and its open-chain acid form” value ([1]; 25 °C, [HCl] 0.05 M, total ionic strength 0.05 M, 5% by volume acetonitrile) was 71 and the “Ko, equilibrium constant for lactone 1 and its open-chain acid form” value ([1]; 25 °C, [HCl] 0.10 M, total ionic strength 1.0 M (KCl), 5% by volume acetonitrile) was 70. For the same molecule, the “Ko, equilibrium constant for lactone 1 and its open-chain acid form” value ([1]; 25 °C, [HCl] 0.20 M, total ionic strength 1.0 M (KCl), 5% by volume acetonitrile) was 70, the “KO, equilibrium constant between 1 and hydrolysis product 2” value ([1]; acidic aqueous media, 25 °C, ionic strength 1M (KCl), 5% by volume acetonitrile) was 70 ± 3.5 and the “lactone as percent of the total species at equilibrium” value ([1]; pH = 7) was ~ 3 ×10^−4%. For the same molecule, the “average size of observed GST-P positive foci” value (F344 rat liver; group 2 (AFB1 + 1), data not shown) was greater than 200 µm, the “Foci per cubic cm (morphometric)” value (F344 rat liver; [3]) was 1190 ± 230 and the “Mean Diameter of foci (morphometric)” value (F344 rat liver; [3]) was 210 ± 32 microns. For the same molecule, the “Volume % of liver occupied by GST-P positive foci” value (from here on “Volume % … by GST-P positive foci”) (F344 rat liver; [3]) was 2.1 ± 0.7%, the “diameter of the single focus observed” value (F344 rat liver; group 3 (1 only)) was 65 µm and the “Mean Diameter of foci (morphometric)” value (F344 rat liver; [4]) was 65 microns. The “Volume % … by GST-P positive foci” value (F344 rat liver; [4]) was 0.001%, the “Foci per cubic cm (morphometric)” value (F344 rat liver; group 3: 1 only (1.32 g over 12 weeks), mean ± SEM) was 6.1 ± 6.1 and the “Mean Foci Counted (observed)” value (F344 rat liver; group 3: 1 only, gavage 3 days/week for 12 weeks (1.32 g total), mean ± SEM) was 0.1 ± 0.1. For the same molecule, the “first order rate constant of decay (NMR)” value (Kinetics of decay; 1H-NMR, D2O, 0.005 M DCl, 25 °C) was 0.017 ± 0.002 min⁻¹, the “first order rate constant of decay (UV)” value (Kinetics of decay; UV spectrophotometry, D2O, 0.005 M DCl, 25 °C) was 0.016 ± 0.001 min⁻¹ and the half-life at 0.0013 M (Kinetics of decay; pH 7) was 2.12 h. The half-life at 0.0013 M (Kinetics of decay; pH = 7.0, 25 °C) was roughly 2 h, the “factor by which 1 is more reactive toward hydroxide ion than valerolactone” value (Kinetics of decay; comparison with literature rate constant) was ~ 1500 and the “kH+, hydrogen ion catalyzed rate constant for solvolysis” value (Kinetics of decay; [5]) was 1.1 (± 0.1) M^−1 min^−1. The “kOH, hydroxide ion catalyzed rate constant” value (Kinetics of decay; [5]) was 4.1 (± 0.3) × 10^4 M^−1 min^−1, the “kw, water catalyzed (pH-independent) rate constant” value (Kinetics of decay; [5]) was 9.9 (± 0.5) × 10^−4 min^−1 and the “KO, lower limit value” [2] was greater than 50.

With `O=C(O)COCCO` [compound 2, 2-(2-hydroxyethoxy) acetic acid] the pKa (pKa of; ionic strength 0.05 M) was 3.43, the pKa (pKa of; ionic strength 0.25 M (KCl)) was 3.36 and the pKa (pKa of; ionic strength 0.35 M (KCl)) was 3.36. It also gave a pKa (pKa of; ionic strength 0.45 M (KCl)) of 3.36 and a pKa (pKa of; ionic strength 0.55 M (KCl)) of 3.38.

In the case of aflatoxin B1 [AFB1, reference compound], the “Foci per cubic cm (morphometric)” value (F344 rat liver; rat, in vivo) is reported as 1230 ± 410, the “Mean Diameter of foci (morphometric)” value (F344 rat liver; rat, in vivo) is reported as 227 ± 35 microns and the “Mean Foci Counted (observed)” value (F344 rat liver; rat, in vivo) is reported as 44 ± 8. For the same molecule, the “Volume % … by GST-P positive foci” value (F344 rat liver; rat, in vivo) was 3.1 ± 1.0% and the “average size of observed GST-P positive foci” value (F344 rat liver; rat, in vivo) was greater than 200 µm.
